Experimental data from ChEMBL document CHEMBL5724801, “EUbOPEN Chemogenomics Library - Multiplex” (2024).
Values joined by “and” are separate entries in the source; they are usually repeats but may differ in a detail not shown here. Equal values may be shown once.

Tested on: Fibroblast
Test: Multiplex assay against human fibroblast
Format: toxicity, cell-based
Summary of the method: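 Phenotypes for tubulin, mitochondrial mass and membrane permeability are expressed as per cents of healthy-nucleus cells. Cells were stained live at seeding with Hoechst33342, BioTracker Green Microtubule Cytoskeleton Dye, MitoTracker Red and Annexin V Alexa Fluor 680, then imaged after compound addition on a CQ1 microscope at 37°C and 5% CO2. Machine-learning gating in CellPathfinder separated Hoechst high-intensity objects from normal cells, divided normal cells by nuclear state (healthy, pyknosed, fragmented) and divided pyknosed cells into mitotic or apoptotic.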

[1] = 12 h, 1 µM, compound concentration 1 uM
[2] = 12 h, 10 µM, compound concentration 10 uM
[3] = 24 h, 1 µM, compound concentration 1 uM
[4] = 24 h, 10 µM, compound concentration 10 uM
[5] = 48 h, 1 µM, compound concentration 1 uM
[6] = 48 h, 10 µM, compound concentration 10 uM

For `c1cc(OCCCN2CCCCC2)ccc1CN1CCCCC1` [JNJ-5207852], the “Population Apoptotic (%)” value [1] was 37% and 26%, the “Population Fragmented Nuclei (%)” value [1] was 15% and 24% and the “Population Healthy Nuclei (%)” value [1] was 64% and 51%. The “Population Hoechst High Intensity Objects (%)” value [1] was 1% and 7%, the “Population Membrane Permeable-Phenotype (%)” value [1] was 0% and 8% and the “Population Mitochondria Different-Phenotype (%)” value [1] was 2% and 5%. For the same compound, the “Population Mitotic Cells (%)” value [1] was 62% and 73%, the “Population Normal (%)” value [1] was 98% and 92% and the “Population Pyknosed Nuclei (%)” value [1] was 20% and 23%. The “Population Tubulin-Different-Phenotype (%)” value [1] was 26% and 49%, the “Total Cell Count” value [1] was 181 and 153 and the “Population Apoptotic (%)” value [2] was 50% and 43%. The “Population Fragmented Nuclei (%)” value [2] was 22% and 36%, the “Population Healthy Nuclei (%)” value [2] was 68% and 42% and the “Population Hoechst High Intensity Objects (%)” value [2] was 1%. For the same compound, the “Population Membrane Permeable-Phenotype (%)” value [2] was 0% and 12%, the “Population Mitochondria Different-Phenotype (%)” value [2] was 6% and 10% and the “Population Mitotic Cells (%)” value [2] was 50% and 56%. For the same compound, the “Population Normal (%)” value [2] was 98%, the “Population Pyknosed Nuclei (%)” value [2] was 9% and 20% and the “Population Tubulin-Different-Phenotype (%)” value [2] was 35% and 60%. The “Total Cell Count” value [2] was 193 and 114, the “Population Apoptotic (%)” value [3] was 38% and 33% and the “Population Fragmented Nuclei (%)” value [3] was 18% and 28%. The “Population Healthy Nuclei (%)” value [3] was 66% and 51%, the “Population Hoechst High Intensity Objects (%)” value [3] was 2% and 5% and the “Population Membrane Permeable-Phenotype (%)” value [3] was 0% and 5%. The “Population Mitochondria Different-Phenotype (%)” value [3] was 2% and 6%, the “Population Mitotic Cells (%)” value [3] was 61% and 66% and the “Population Normal (%)” value [3] was 97% and 95%. The “Population Pyknosed Nuclei (%)” value [3] was 15% and 19%, the “Population Tubulin-Different-Phenotype (%)” value [3] was 23% and 55% and the “Total Cell Count” value [3] was 176 and 160. For the same compound, the “Population Apoptotic (%)” value [4] was 60% and 41%, the “Population Fragmented Nuclei (%)” value [4] was 24% and 45% and the “Population Healthy Nuclei (%)” value [4] was 65% and 38%. For the same compound, the “Population Hoechst High Intensity Objects (%)” value [4] was 1% and 5%, the “Population Membrane Permeable-Phenotype (%)” value [4] was 0% and 4% and the “Population Mitochondria Different-Phenotype (%)” value [4] was 6% and 13%. The “Population Mitotic Cells (%)” value [4] was 40% and 58%, the “Population Normal (%)” value [4] was 99% and 94% and the “Population Pyknosed Nuclei (%)” value [4] was 10% and 15%. The “Population Tubulin-Different-Phenotype (%)” value [4] was 34% and 67%, the “Total Cell Count” value [4] was 201 and 118 and the “Population Apoptotic (%)” value [5] was 70% and 44%. The “Population Fragmented Nuclei (%)” value [5] was 18% and 32%, the “Population Healthy Nuclei (%)” value [5] was 63% and 48% and the “Population Hoechst High Intensity Objects (%)” value [5] was 2% and 4%. For the same compound, the “Population Membrane Permeable-Phenotype (%)” value [5] was 0% and 5%, the “Population Mitochondria Different-Phenotype (%)” value [5] was 2% and the “Population Mitotic Cells (%)” value [5] was 29% and 55%. The “Population Normal (%)” value [5] was 97% and 95%, the “Population Pyknosed Nuclei (%)” value [5] was 17% and 18% and the “Population Tubulin-Different-Phenotype (%)” value [5] was 23% and 50%. The “Total Cell Count” value [5] was 184 and 160, the “Population Apoptotic (%)” value [6] was 55% and 30% and the “Population Fragmented Nuclei (%)” value [6] was 19% and 48%. The “Population Healthy Nuclei (%)” value [6] was 70% and 41%, the “Population Hoechst High Intensity Objects (%)” value [6] was 2% and 3% and the “Population Membrane Permeable-Phenotype (%)” value [6] was 0% and 5%. The “Population Mitochondria Different-Phenotype (%)” value [6] was 2% and 11%, the “Population Mitotic Cells (%)” value [6] was 44% and 69% and the “Population Normal (%)” value [6] was 97% and 96%. For the same compound, the “Population Pyknosed Nuclei (%)” value [6] was 9% and 10%, the “Population Tubulin-Different-Phenotype (%)” value [6] was 34% and 66% and the “Total Cell Count” value [6] was 189 and 132.

`Cc1nn(C)c2nc(NNC(=O)Nc3cc(Cl)nc(Cl)c3)cc(C(C)C)c12` was tested, and the “Population Apoptotic (%)” value [1] was 62% and 37%, the “Population Fragmented Nuclei (%)” value [1] was 15% and 31% and the “Population Healthy Nuclei (%)” value [1] was 68% and 53%. The “Population Hoechst High Intensity Objects (%)” value [1] was 3% and 2%, the “Population Membrane Permeable-Phenotype (%)” value [1] was 0% and the “Population Mitochondria Different-Phenotype (%)” value [1] was 4% and 7%. For the same compound, the “Population Mitotic Cells (%)” value [1] was 37% and 62%, the “Population Normal (%)” value [1] was 96% and 97% and the “Population Pyknosed Nuclei (%)” value [1] was 15%. The “Population Tubulin-Different-Phenotype (%)” value [1] was 27% and 46%, the “Total Cell Count” value [1] was 178 and 179 and the “Population Apoptotic (%)” value [2] was 53% and 21%. For the same compound, the “Population Fragmented Nuclei (%)” value [2] was 12% and 33%, the “Population Healthy Nuclei (%)” value [2] was 63% and 56% and the “Population Hoechst High Intensity Objects (%)” value [2] was 3% and 7%. The “Population Membrane Permeable-Phenotype (%)” value [2] was 2% and 5%, the “Population Mitochondria Different-Phenotype (%)” value [2] was 15% and 6% and the “Population Mitotic Cells (%)” value [2] was 46% and 78%. For the same compound, the “Population Normal (%)” value [2] was 96% and 92%, the “Population Pyknosed Nuclei (%)” value [2] was 23% and 10% and the “Population Tubulin-Different-Phenotype (%)” value [2] was 89%. The “Total Cell Count” value [2] was 139 and 140, the “Population Apoptotic (%)” value [3] was 59% and 62% and the “Population Fragmented Nuclei (%)” value [3] was 18% and 21%. For the same compound, the “Population Healthy Nuclei (%)” value [3] was 68%, the “Population Hoechst High Intensity Objects (%)” value [3] was 1% and 2% and the “Population Membrane Permeable-Phenotype (%)” value [3] was 1% and 2%. For the same compound, the “Population Mitochondria Different-Phenotype (%)” value [3] was 3% and 6%, the “Population Mitotic Cells (%)” value [3] was 40% and 37% and the “Population Normal (%)” value [3] was 98% and 97%. For the same compound, the “Population Pyknosed Nuclei (%)” value [3] was 12% and 9%, the “Population Tubulin-Different-Phenotype (%)” value [3] was 29% and 50% and the “Total Cell Count” value [3] was 176 and 174. For the same compound, the “Population Apoptotic (%)” value [4] was 52% and 25%, the “Population Fragmented Nuclei (%)” value [4] was 12% and 28% and the “Population Healthy Nuclei (%)” value [4] was 69% and 61%. The “Population Hoechst High Intensity Objects (%)” value [4] was 4% and 8%, the “Population Membrane Permeable-Phenotype (%)” value [4] was 1% and 0% and the “Population Mitotic Cells (%)” value [4] was 47% and 75%. The “Population Normal (%)” value [4] was 95% and 91%, the “Population Pyknosed Nuclei (%)” value [4] was 18% and 9% and the “Population Tubulin-Different-Phenotype (%)” value [4] was 95% and 89%. For the same compound, the “Total Cell Count” value [4] was 130 and 132, the “Population Apoptotic (%)” value [5] was 71% and 57% and the “Population Fragmented Nuclei (%)” value [5] was 18% and 34%. For the same compound, the “Population Healthy Nuclei (%)” value [5] was 73% and 62%, the “Population Hoechst High Intensity Objects (%)” value [5] was 1% and 2% and the “Population Membrane Permeable-Phenotype (%)” value [5] was 1% and 2%. The “Population Mitochondria Different-Phenotype (%)” value [5] was 2%, the “Population Mitotic Cells (%)” value [5] was 28% and 42% and the “Population Normal (%)” value [5] was 98% and 97%. For the same compound, the “Population Pyknosed Nuclei (%)” value [5] was 7% and 3%, the “Population Tubulin-Different-Phenotype (%)” value [5] was 30% and 36% and the “Total Cell Count” value [5] was 188 and 184. For the same compound, the “Population Apoptotic (%)” value [6] was 93% and 62%, the “Population Fragmented Nuclei (%)” value [6] was 16% and 38% and the “Population Healthy Nuclei (%)” value [6] was 70% and 56%. The “Population Hoechst High Intensity Objects (%)” value [6] was 8% and 3%, the “Population Membrane Permeable-Phenotype (%)” value [6] was 2% and the “Population Normal (%)” value [6] was 91% and 96%. For the same compound, the “Population Pyknosed Nuclei (%)” value [6] was 13% and 5%, the “Population Tubulin-Different-Phenotype (%)” value [6] was 96% and 85% and the “Total Cell Count” value [6] was 129 and 155.
